Measured values published in article PMC8717358 (Journal of the American Chemical Society, 2021).
Residue numbers refer to the chain shown, from its start.

What was measured:
Med25 AcID [1] = target: T1, Med25 AcID (Homo sapiens, UniProt Q71SY5); experiment: Mass spectrometry; type: binding; conditions: mass spectrometry
T1 sequence (Q71SY5 389-543 limits assumed): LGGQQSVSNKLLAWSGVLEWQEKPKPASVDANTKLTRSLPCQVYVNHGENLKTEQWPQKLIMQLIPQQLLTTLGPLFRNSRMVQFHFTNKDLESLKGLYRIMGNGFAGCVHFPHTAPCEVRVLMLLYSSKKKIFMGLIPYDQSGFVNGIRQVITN

[2] = target: T2, Med25 AcID fl-VP16(465–490) (Homo sapiens, UniProt Q71SY5); type: binding
T2 sequence (Q71SY5 389-543 limits assumed): T1 sequence (Q71SY5 389-543 limits assumed)

IBiD ACTR = IBiD ACTR (Homo sapiens, UniProt Q92793); type: binding
Med25 AcID [3] = target: T3, Med25 AcID (Homo sapiens, UniProt Q71SY5, K519R); experiment: Mass spectrometry; type: binding; conditions: Med25 K519R mutant
T3 sequence (Q71SY5 394-543 K519R): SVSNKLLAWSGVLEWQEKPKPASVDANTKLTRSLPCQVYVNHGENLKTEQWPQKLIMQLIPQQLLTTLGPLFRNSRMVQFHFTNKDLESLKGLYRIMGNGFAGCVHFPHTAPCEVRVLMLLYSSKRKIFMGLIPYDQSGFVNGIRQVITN

Med25 AcID [4] = target: T4, Med25 AcID (Homo sapiens, UniProt Q71SY5, K520R); experiment: Mass spectrometry; type: binding; conditions: Med25 K520R mutant
T4 sequence (Q71SY5 394-543 K520R): T3 sequence (Q71SY5 394-543 K519R) with R126K, K127R

Med25 AcID ETV5 = target: T5, Med25 AcID ETV5 (Homo sapiens, UniProt Q71SY5); experiment: Fluorescence polarization inhibition of Med25 AcID ETV5 interaction; conditions: H1 binding surface
T5 sequence (Q71SY5 389-543 limits assumed): T1 sequence (Q71SY5 389-543 limits assumed)

Med25 ATF6α = target: T6, Med25 ATF6α (Homo sapiens, UniProt Q71SY5); experiment: Fluorescence polarization inhibition of Med25 ATF6α interaction; conditions: H2 binding surface
T6 sequence (Q71SY5 389-543 limits assumed): T1 sequence (Q71SY5 389-543 limits assumed)

full-length Med25 = target: T7, full-length Med25 (Homo sapiens, UniProt Q71SY5); experiment: Cellular thermal shift assay in HeLa cell nuclear extracts; type: cell-based; conditions: 25 μM NA
T7 sequence (Q71SY5 1-747): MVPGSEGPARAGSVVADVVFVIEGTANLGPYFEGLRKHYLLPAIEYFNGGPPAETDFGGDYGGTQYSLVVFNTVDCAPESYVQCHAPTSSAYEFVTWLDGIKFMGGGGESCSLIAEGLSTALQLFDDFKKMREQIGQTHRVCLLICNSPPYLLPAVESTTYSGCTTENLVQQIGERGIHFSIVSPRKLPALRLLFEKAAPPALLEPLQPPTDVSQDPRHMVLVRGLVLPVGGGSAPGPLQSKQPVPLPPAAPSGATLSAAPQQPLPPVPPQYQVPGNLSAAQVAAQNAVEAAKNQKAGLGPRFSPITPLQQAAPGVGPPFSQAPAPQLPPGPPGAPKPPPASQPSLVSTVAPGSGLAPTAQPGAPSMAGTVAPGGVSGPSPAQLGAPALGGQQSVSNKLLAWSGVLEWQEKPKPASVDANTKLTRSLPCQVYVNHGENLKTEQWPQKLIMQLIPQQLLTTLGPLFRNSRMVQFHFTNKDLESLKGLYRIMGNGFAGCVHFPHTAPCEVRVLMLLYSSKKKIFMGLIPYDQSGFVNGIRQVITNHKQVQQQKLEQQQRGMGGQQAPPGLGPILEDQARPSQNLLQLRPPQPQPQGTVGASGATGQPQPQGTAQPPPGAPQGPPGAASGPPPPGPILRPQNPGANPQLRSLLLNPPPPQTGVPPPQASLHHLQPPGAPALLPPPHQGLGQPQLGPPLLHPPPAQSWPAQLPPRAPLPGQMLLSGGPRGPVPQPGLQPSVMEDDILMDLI
Outline: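 HeLa cell nuclear extracts were dosed with 25 μM test compound or an equivalent amount of DMSO vehicle. Samples were then heated across a range of temperatures to assess thermal stabilization of Med25.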

Med25 ETV5 complex [5] = target: T8, Med25 ETV5 complex (Homo sapiens, UniProt Q71SY5); experiment: Co-immunoprecipitation of ETV5 with Med25 in HeLa cells; type: cell-based; conditions: 25 μM NA
T8 sequence (Q71SY5 1-747): T7 sequence (Q71SY5 1-747)

MDA-MB-231 cells = experiment: Isobologram synergy with lapatinib, cell viability assay; type: cell-based; conditions: fixed dose ratios, 2 days, MTT
MMP2 transcript = experiment: qPCR analysis of MMP2 transcript levels in VARI068 cells; type: cell-based; conditions: normalized to RPL19
Outline: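 Test compound- or vehicle-treated cells were assayed by qPCR for MMP2 transcript, normalized to reference gene RPL19. Runs were technical triplicates in biological duplicate and averaged.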

Med25 ETV5 complex [6] = target: T8, Med25 ETV5 complex; experiment: Co-immunoprecipitation of ETV5 with Med25 in VARI068 cells; type: cell-based
Outline: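 Cells were treated with test compound. ETV5 was co-immunoprecipitated with Med25 and detected by Western blot.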

SMILES: COc1cc(C)c(C(=O)Oc2cc(C)c(C(=O)O)c(O)c2C)c(O)c1C=O [baeomycesic acid]
- covalent adduct formation with Med25 AcID (Med25 AcID [1]): covalent adducts with Med25 were observed

SMILES: O=Cc1ccccc1O [salicylaldehyde]
- impact on binding of activators to Med25 AcID [2]: does not impact binding of activators
- covalent adduct formation with Med25 AcID (Med25 AcID [1]): efficiently labels Med25 AcID

SMILES: COc1cc(C)c2c(c1C=O)Oc1c(c(C)c(O)c3c1C(O)OC3=O)OC2=O (centres unmarked) [Stictic acid]
- IC50 [2]: > 250 µM

SMILES: Cc1cc(O)c(C=O)c2c1C(=O)Oc1c(C)c(O)c3c(c1O2)C(O)OC3=O (centres unmarked) [NA, norstictic acid]
- time at which significant inhibition was observed ([2]; time-course experiment): 5 min
- IC50 (IBiD ACTR): > 250 µM
- covalent adduct formation with Med25 AcID (Med25 AcID [1]): concentration-dependent covalent adduct(s)
- reduction in mass abundance of the +1 covalent adduct (Med25 AcID [3]): 53%
- reduction in mass abundance of the NA covalent adduct (Med25 AcID [4]): 22%
- inhibition of Med25 PPI with ETV5 (Med25 AcID ETV5): inhibits
- inhibition of Med25 PPI with ATF6α (Med25 ATF6α): inhibits
- thermal stabilization of endogenous Med25 (full-length Med25): stabilizes endogenous Med25 protein
- formation of Med25 ETV5 complex (Med25 ETV5 complex [5]): blocks the formation of the Med25 ETV5 complex
- synergy with lapatinib (MDA-MB-231 cells): strong synergy was observed
- MMP2 transcript levels relative to vehicle (MMP2 transcript): substantial downregulation of MMP2
- formation of Med25 ETV5 complex (Med25 ETV5 complex [6]): blocks the Med25 ETV5 complex

SMILES: COc1cc(C(=O)O)c2c(c1C)OC(=O)c1c(C)cc(O)c(C=O)c1O2 [PA, psoromic acid]
- IC50 [2]: 3.9 ± 0.3 µM
